# Only some compounds are listed: those with a hit (about 5.5% of all), similar ones and a draw of the others.
# PostGolgi ctrl: yeast control strain growth, post-Golgi counter-screen; inhibition, % at 10 µM; AID 738; efflux-deficient yeast background strain, growth absorbance A615, 16 h; 98,000 tested, 5% active
# PLAP activator: human PLAP activation; purified PLAP enzyme, luminescent substrate read-out; stronger effect = higher value; activation fold at 20 µM; AID 696; 96,000 tested, 1.2% active; in the data active = activation fold above about 2
# HePTP inhibitor: blocks human HePTP tyrosine phosphatase | P35236 | recombinant HePTP phosphatase activity, OD absorbance | inhibition, % at 20 µM | 110,000 tested, 0.64% active; in the data active = inhibition above about 50%
# Target sequence (P35236 whole entry, looked up): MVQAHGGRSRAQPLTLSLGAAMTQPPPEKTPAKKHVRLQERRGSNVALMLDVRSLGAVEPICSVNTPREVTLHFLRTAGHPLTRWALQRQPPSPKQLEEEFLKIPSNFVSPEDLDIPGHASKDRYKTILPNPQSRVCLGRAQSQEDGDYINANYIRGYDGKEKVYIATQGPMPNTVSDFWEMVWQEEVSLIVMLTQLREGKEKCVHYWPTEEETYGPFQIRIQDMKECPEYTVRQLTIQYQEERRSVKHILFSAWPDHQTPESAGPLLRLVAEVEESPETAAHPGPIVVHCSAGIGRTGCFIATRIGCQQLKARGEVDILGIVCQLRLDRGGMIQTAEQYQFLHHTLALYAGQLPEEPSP
# Ecoli tolC: growth inhibitors of E. coli BW25113 tolC mutant; OD615; growth inhibition, % at 10 µM (by protocol); 65,000 tested, 2.2% active; AID 573;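 active = growth inhibition at or above a cutoff equal to the mean over every tested compound plus 3 SD, cut at about 60% in these data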;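 also: growth measured after 20 h incubation at 37 °C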
#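 Test system – E. coli BW25113 ΔtolC::kan, tolC deletion mutant strain · Detection – OD at 615 nm · Buffer or medium – LB with kanamycin 50 µg/mL · Times – 20 h compound exposure of bacteria at 37 °C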
# PostGolgi yeast: growth inhibition of a yeast mutant, post-Golgi transport screen; AID 739; post-Golgi transport phenotypic cell assay; 98,000 tested, 0.9% active; inhibition, % at 10 µM;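 also: yeast cells grown in 1536-well plates; yeast grown about 18 h at 30C before absorbance read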
# E coli WT exp: growth inhibitors of E. coli BW25113 wild type; growth inhibition, % at 100 µM; 98,000 tested, 0.15% active; OD600 absorbance; AID 710;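 active = growth inhibition above about 50% at one test dose, limit read from the data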;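 also: growth measured after 20 h incubation at 37 °C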
# Hits are given with their value; . = inactive; / = no result given. Rule as the data show it, unless noted: active = inhibition above about 30%; inactive = the rest.
SMILES,PostGolgi ctrl,PLAP activator,HePTP inhibitor,Ecoli tolC,PostGolgi yeast,E coli WT exp
COc1ccc(C(=O)/C=C(\C)c2ccc(OC)cc2)cc1,/,/,.,/,/,/
CCCCn1c(-c2ccsc2)nc2c1c(=O)[nH]c(=O)n2CCC,.,.,.,.,.,.
C=CCn1c(-c2ccc(OC)cc2)nc2ccccc21,.,.,.,.,.,.
Cc1c(Cl)cccc1NC(=O)c1nc(C)n(-c2cc(OC(C)C)c(Cl)cc2Cl)n1,30,.,/,/,.,.
CCN(CC)C(=O)c1c(NC(=O)c2cccc(C)c2)sc2c1CCCCC2,/,/,.,/,/,/
O=C1NN(c2cccc(Cl)c2)C(=O)/C1=C\c1ccc(-c2cccc(C(=O)O)c2)o1,/,/,101.5,/,/,/
CCN(C(=O)CSc1nc2ccccc2n1CCc1ccccc1)C1CCS(=O)(=O)C1 (stereo not given),.,2.4,/,/,.,.
Cc1ccc(OCc2ccc(C(=O)Nc3c(C)nn(Cc4c(F)c(F)c(F)c(F)c4F)c3C)o2)c([N+](=O)[O-])c1,39,.,/,/,.,.
C=CCN1C(=O)C(Cc2ccccc2)S/C1=N/N=C/c1cccs1 (stereo not given),38,.,/,/,.,.
O=S(=O)(c1ccc(-c2csc(-c3cccnc3)n2)cc1)N1CCCCC1,40.7,/,.,.,.,.
Cc1ccc(C2(c3ccc(C)cc3)CC2C(=O)Nc2ccc([N+](=O)[O-])cc2O)cc1 (stereo not given),90.8,.,.,/,101.5,.
CCOc1cc(/C=C2/SC(=S)N(CC(=O)O)C2=O)ccc1OCc1ccc(Cl)cc1,/,/,.,/,/,/
Cc1c(C(=O)OCCOc2ccccc2)[nH]c2c1C(=O)CCC2,.,.,.,63,.,.
O=C(NCCCc1ccccc1)C1CCN(c2nnc(-n3cccc3)s2)CC1,38.5,.,.,.,.,.
CCOc1cccc(-c2nc3cc(OC)c(OC)cc3c(=O)o2)c1,/,/,.,/,/,/
CCSc1nc(N)nc(-c2cccs2)c1C#N,40,.,/,/,.,.
O=C(N/N=C/C(Br)=C/c1ccccc1)c1cc(-c2ccco2)[nH]n1,/,/,102,/,/,/
O=c1/c(=C/c2cc([N+](=O)[O-])c(N3CCOCC3)cc2N2CCOCC2)sc2nc3ccccc3n12,/,/,.,/,/,/
O=C(NNC(=O)c1cccc(Cl)c1)c1cccc(F)c1,/,/,.,/,/,/
CCN(CC)c1ccc(N2C(=O)/C(=C/c3ccc(C(=O)O)cc3)SC2=S)cc1,/,/,103.9,/,/,/
Cc1ccc(-c2csc(NC(=O)c3sc4cc(C)ccc4c3Cl)n2)cc1,/,/,.,/,/,/
O=C1/C(=C\c2ccc3c(c2)OCO3)N=C(c2ccccc2)N1c1ccc(O)cc1,/,/,.,/,/,/
Cc1sc(NC(=O)c2cccs2)c(C(N)=O)c1C,37.0,.,.,.,.,.
CCCC(=O)Nc1ccc(NC(=O)CCc2ccccc2)cn1,.,.,.,.,30.5,.
CCn1c(SCC(=O)Nc2oc(-c3ccccc3)c(-c3ccccc3)c2C#N)nnc1-c1cc(OC)cc(OC)c1,.,2.2,/,/,.,.
SMILES,PostGolgi ctrl,PLAP activator,HePTP inhibitor,Ecoli tolC,PostGolgi yeast,E coli WT exp
COCCOC(=O)c1c(C)oc2ccc(OCc3c(F)c(F)c(F)c(F)c3F)cc12,/,/,.,/,/,/
CC(Oc1cccc(Cl)c1)C(=O)N1CCN(Cc2ccccc2)CC1 (stereo not given),/,/,.,/,/,/
O=C(O)c1cccc(-c2ccc(/C=C/c3cc(C(F)(F)F)[nH]c(=O)n3)o2)c1,/,/,.,/,/,/
Cc1ccc(NC(=O)C(NS(=O)(=O)c2cccc3nsnc23)C(C)C)nc1 (stereo not given),.,.,/,/,.,.
O=C(N/C(=C/c1ccco1)C(=O)N1CCCCC1)c1ccc(Cl)cc1,/,/,.,/,/,/
O=C(c1ccc(Cl)cc1)c1cc(-c2ccccn2)c(N2CCOCC2)s1,49,.,/,/,.,.
COC(=O)/C(=C\Nc1cccc2ccccc12)[N+](=O)[O-],/,/,.,/,/,/
COC(=O)NC1CSCC1OC(=O)CN1C(=O)c2ccccc2C1=O (stereo not given),40,.,.,.,.,.
CCc1ccc(NC(=O)N(C2CCCCC2)C(C)c2cccnc2)cc1 (stereo not given),95.2,.,/,/,106.5,.
COc1ccc(C(=O)NCCCn2ccnc2)cc1,.,.,.,.,.,.
COc1ccc(S(=O)(=O)N(C)CC(=O)N2CCN(Cc3ccccc3)CC2)cc1C,.,2,/,/,.,.
COc1cc(C(=O)Nc2cc(-c3nc4cc(Cl)cc(Cl)c4o3)ccc2C)cc(OC)c1OC,/,/,.,/,/,/
COCCN(C(=O)CSc1nnc(Nc2ccccc2F)s1)c1c(N)n(Cc2ccccc2)c(=O)[nH]c1=O,.,2.2,/,/,.,.
CCC(c1nnnn1CCOC)N1CCN(Cc2ccccc2)CC1 (stereo not given),31,.,.,.,.,.
CN(C)c1nc(SCCOC(=O)Nc2ccccc2)nc(N(C)C)n1,.,.,.,85.5,.,.
CC(C)(C)c1cc(C(=O)N/N=C/c2ccc(Br)cc2)n[nH]1,/,/,.,/,/,/
O=C(NC1CCCCC1)C1CC(=O)N(c2ccc(Br)cc2)C1 (stereo not given),/,/,.,/,/,/
Clc1ccc2[nH]cc(-c3nnnn3-c3ccccc3)c2c1,.,.,/,/,.,.
CCCC(=O)Nc1ccc(NC(=O)Cc2ccccc2)cn1,.,.,.,.,.,.
CC(C)(C)C(=O)C(CO)(Oc1ccc(Cl)cc1)n1cncn1 (stereo not given),95,.,.,.,99,.
CCOC(=O)c1ccc(N2NC(=O)/C(=C/c3ccc(C=O)cc3)C2=O)cc1,/,/,96,/,/,/
C=CCc1ccccc1OCc1nnc(N)s1,/,/,.,/,/,/
O=C(NCc1ccco1)c1ccc(S(=O)(=O)N2CCCc3ccccc32)cc1,.,.,.,70.8,.,.
Cc1ccccc1OCc1nc2ccccc2c(=O)n1N,.,.,/,/,.,.
O=C(O)c1ccccc1N=Nc1cc(-c2ccccc2)oc1O,/,/,101,/,/,/
SMILES,PostGolgi ctrl,PLAP activator,HePTP inhibitor,Ecoli tolC,PostGolgi yeast,E coli WT exp
CCOC(=O)COc1ccc2oc(=O)cc(C)c2c1,/,/,.,/,/,/
O=C(Nc1c(F)c(F)c(F)c(F)c1F)c1cccc(F)c1,/,/,.,/,/,/
CC1=C(C(=O)OC(C)C)C(c2c[nH]c3ccccc23)n2ncnc2N1 (stereo not given),.,.,.,99,.,.
O=C(Cc1cccs1)Nc1cccc(-c2nc3ccccc3o2)c1,.,.,/,/,.,.
CC(=O)Nc1sc2c(c1C(c1cccs1)N1CCOCC1)CCCC2 (stereo not given),42,.,.,.,.,.
CC1=C(C(=O)OC2CCCC2)C(c2ccccc2[N+](=O)[O-])C2=C(CC(C)(C)CC2=O)N1 (stereo not given),/,/,.,/,/,/
COc1ccc(NC(=O)CSc2nnc(COc3ccccc3)n2Cc2ccco2)cc1OC,.,.,.,.,.,.
Cc1ccc(-c2csc3ncnc(N4CCN(C(=O)c5ccccc5)CC4)c23)cc1,32.1,.,/,/,.,.
O=C(Cc1ccccc1)Nc1ccc(NC(=O)C2CC2)nc1,39.2,.,.,.,.,.
O=C(Nc1nccs1)c1ccc(S(=O)(=O)NCC2CCCCC2)cc1,40.6,.,.,.,.,.
Cc1nn2c(N3CCN(c4ccccn4)CC3)cc(C(C)C)nc2c1-c1ccccc1,98.9,.,.,.,40.5,.
O/N=C/c1cc(Br)ccc1OCc1cccc(F)c1,35.2,.,/,/,.,.
CN1CCCc2c1nc1c(c2N)CCCC1,/,/,.,/,/,/
CCN(c1ccc(OC)cc1)c1ncnc2nc[nH]c12,.,.,/,/,.,.
